Mdm2-MdmX inh: disrupts the human Mdm2-MdmX interaction | SaOS-2 split-luciferase Mdm2/MdmX complementation, luminescence | inhibition, % at 8 µM | 330,000 compounds, 3% hits | AID 485346;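 active = inhibition of at least 50% at 8 µM in the primary screen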
Target sequence (O15151 whole entry, looked up): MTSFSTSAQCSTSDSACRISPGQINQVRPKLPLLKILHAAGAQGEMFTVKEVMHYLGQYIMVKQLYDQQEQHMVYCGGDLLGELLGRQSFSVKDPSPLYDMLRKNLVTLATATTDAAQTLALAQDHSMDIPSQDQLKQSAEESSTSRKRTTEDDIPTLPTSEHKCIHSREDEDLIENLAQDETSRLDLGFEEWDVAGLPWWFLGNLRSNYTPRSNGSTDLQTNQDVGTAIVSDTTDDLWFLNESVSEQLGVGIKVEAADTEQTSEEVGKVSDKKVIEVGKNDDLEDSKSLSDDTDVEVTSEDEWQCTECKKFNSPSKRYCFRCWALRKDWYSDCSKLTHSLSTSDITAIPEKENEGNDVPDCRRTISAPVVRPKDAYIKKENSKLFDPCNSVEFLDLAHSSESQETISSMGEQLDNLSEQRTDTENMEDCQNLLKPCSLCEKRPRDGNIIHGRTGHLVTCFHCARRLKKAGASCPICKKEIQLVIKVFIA
Target sequence (Q00987 whole entry, looked up): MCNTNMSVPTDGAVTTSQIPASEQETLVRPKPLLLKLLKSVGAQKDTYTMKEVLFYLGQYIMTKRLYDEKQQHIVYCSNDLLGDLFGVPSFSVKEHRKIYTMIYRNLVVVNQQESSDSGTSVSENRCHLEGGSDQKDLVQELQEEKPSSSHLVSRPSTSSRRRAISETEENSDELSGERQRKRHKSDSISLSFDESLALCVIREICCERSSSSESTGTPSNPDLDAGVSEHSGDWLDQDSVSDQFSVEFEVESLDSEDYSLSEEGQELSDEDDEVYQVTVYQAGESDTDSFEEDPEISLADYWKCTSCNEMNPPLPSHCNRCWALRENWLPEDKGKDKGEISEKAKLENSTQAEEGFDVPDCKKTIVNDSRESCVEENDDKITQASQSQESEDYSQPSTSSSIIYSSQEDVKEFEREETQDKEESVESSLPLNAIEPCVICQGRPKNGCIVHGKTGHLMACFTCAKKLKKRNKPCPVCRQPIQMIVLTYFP
CSC inhib: blocks cancer stem cells; cancer stem cell-like cells viability, luminescence; 300,000 compounds, 1.1% hits; inhibition, % at 7.5 µM; AID 2717; in the data active = inhibition above about 75%; tested in HMLE shEcad cells
T cruzi repl: blocks replication of Trypanosoma cruzi | T. cruzi beta-gal in NIH3T3, luminescence, 90 h | inhibition, % (concentration not given with the values) | 300,000 compounds, 1.4% hits | AID 1885;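 active = mean inhibition across valid replicates above about 55%, limit read from the data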;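 also: signal also drops with host cell toxicity which is not excluded here; 0% = plate median of DMSO wells and 100% = zero luminescence signal; higher percent means less beta-gal luminescence so fewer parasites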
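System: NIH/3T3 fibroblasts plus reporter T. cruzi. Medium: DMEM plus 2% FBS. Probe or stimulus: 5000 reporter trypomastigotes per well. Compound: single 50 nL compound addition per well in DMSO. Incubation: co-culture of at least 90 h after 3 h attachment. Detection: GalScreen β-gal luminescence, detergent lysis, 60 min. Evaluation: parasite load inhibition, %.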
SKKanGAS inh: inhibitors of SKKanGAS S. pyogenes growth in kanamycin (SK-promoter or general growth effect); BacTiter-Glo, 6 h; inhibition, % at 7.5 µM; 300,000 compounds, 1.3% hits; AID 1662;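 active = mean replicate score, as percent of positive control median, at least 50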;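 also: strain carries kanamycin resistance gene driven by streptokinase promoter and grows in 40 µg/ml kanamycin; loss of luminescence reflects streptokinase promoter inhibition or plain growth inhibition; 0% = median of DMSO wells and 100% = positive control at its reference dose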
aSyn UTR inh: MLPCN primary screen, SNCA 5' untranslated region | alpha-synuclein 5'UTR reporter, inhibitor activity | inhibition, % (tested at 7.5 µM) | 300,000 compounds, 0.82% hits | AID 1813; in the data active = inhibition above about 60%;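 also: H4 neuroglioblastoma cells stably carrying SNCA 5'UTR luciferase fusion; 0% = DMSO wells and 100% = positive control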
An asterisk follows results filed as active. Sampled rows, rich in hits. Any-hit rate of the full collection: about 5.4%.

Cc1sc(NC(=O)c2ccco2)c(C(Nc2ccccn2)c2ccccc2)c1C (centres undefined) was read as Mdm2-MdmX inh 22, CSC inhib -6, T cruzi repl -10, SKKanGAS inh -16 and aSyn UTR inh -20.
Screening Cn1cc(C(=O)c2ccc(Cl)cc2Cl)cc1C(=O)N/N=C(\N)COc1cccc(C(F)(F)F)c1 returned Mdm2-MdmX inh 24, CSC inhib 36, T cruzi repl -28, SKKanGAS inh 59* and aSyn UTR inh 23.
FC(F)Sc1ccc(N=C2NN=C(c3ccc4c(c3)OCCO4)CS2)cc1 was read as Mdm2-MdmX inh -2, CSC inhib 20, T cruzi repl 69*, SKKanGAS inh 4 and aSyn UTR inh -127.
CCCC(=O)NC(c1ccc(OC)c(OC)c1)c1c(O)ccc2ccccc12 (centres undefined) was read as Mdm2-MdmX inh 19, CSC inhib -18, T cruzi repl -2, SKKanGAS inh -11 and aSyn UTR inh 8.
CNC1=C(N(C(C)=O)c2ccc(Br)cc2)C(=O)c2ccccc2C1=O was read as CSC inhib 105*, T cruzi repl 70*, SKKanGAS inh 57* and aSyn UTR inh 111*.
O=C(/C=C/c1ccco1)NC(=S)Nc1cccc(-c2nc3ccccc3s2)c1 was read as Mdm2-MdmX inh 31, CSC inhib 66, T cruzi repl -36, SKKanGAS inh -4 and aSyn UTR inh -36.
`COc1ccc2sc(N(CCCN(C)C)C(=O)c3ccc(S(=O)(=O)N4CCCC4)cc3)nc2c1` gave Mdm2-MdmX inh 9, CSC inhib 7, T cruzi repl 45, SKKanGAS inh 2 and aSyn UTR inh -23.
Screening Nc1ccn(CC(=O)NCCc2ccccn2)c(=O)n1 returned Mdm2-MdmX inh 7 and CSC inhib 13.
For CC1(C)CC(N2CCN(Cc3ccccc3)CC2)=CC(=[N+]2CCCCC2)C1 the results were Mdm2-MdmX inh 36, CSC inhib -3, T cruzi repl 62*, SKKanGAS inh -4 and aSyn UTR inh -13.
For Cc1ccc(N2C(=O)c3ccccc3C2O)nc1 (centres undefined) the results were CSC inhib 50, T cruzi repl -8, SKKanGAS inh 32 and aSyn UTR inh 73*.
COc1cc(C(=O)NS(=O)(=O)c2ccccc2C)ccc1Cc1cn(C)c2ccc(NC(=O)OC3CCCC3)cc12 was read as Mdm2-MdmX inh -4, CSC inhib 65, T cruzi repl 5, SKKanGAS inh 68* and aSyn UTR inh -8.
`COc1ccccc1C1CCN(Cc2ccc3ccccc3c2)CC1` gave Mdm2-MdmX inh -9, CSC inhib 18, T cruzi repl 59*, SKKanGAS inh 15 and aSyn UTR inh -1.
`CC(C)(C)c1ccc(C(=O)N2CCN(CCNC(=O)C(=O)NCc3ccc(Cl)cc3)CC2)cc1` gave Mdm2-MdmX inh 19, CSC inhib 26, T cruzi repl 66*, SKKanGAS inh 1 and aSyn UTR inh 50.
For CC(C)C[C@H](NC(=O)c1[nH]cnc1C(=O)Nc1ccc(Cl)cc1)C(=O)OC(C)(C)C the results were Mdm2-MdmX inh 40, T cruzi repl 41, SKKanGAS inh 60* and aSyn UTR inh 12.
Screening Cn1ncc([N+](=O)[O-])c1C(=O)Nc1cccc2ccccc12 returned Mdm2-MdmX inh -14, CSC inhib 1, T cruzi repl -6, SKKanGAS inh 17 and aSyn UTR inh 12.
S=C(Sc1ccc(Cl)cc1)Sc1ccc(Cl)cc1 was read as Mdm2-MdmX inh 23, CSC inhib 77*, T cruzi repl 63*, SKKanGAS inh 37 and aSyn UTR inh -47.
Screening Cc1ccc(S(=O)(=O)c2nnn3c2nc(N2CCOCC2)c2ccccc23)c(C)c1 returned Mdm2-MdmX inh 25, CSC inhib -3, T cruzi repl 25, SKKanGAS inh 12 and aSyn UTR inh 20.
Screening Cc1cc2cc(CNC(=O)c3cc4ccccc4o3)ccc2n1C returned Mdm2-MdmX inh -5, CSC inhib -2, T cruzi repl 65* and aSyn UTR inh 18.
`CCCCCCCCCCCCN1[C@@H](CC(=O)OC)c2cc(F)ccc2S1(=O)=O` gave Mdm2-MdmX inh 11, CSC inhib 6, T cruzi repl 21, SKKanGAS inh 15 and aSyn UTR inh -9.
O=C(CCc1ccc(S(=O)(=O)NCc2ccccc2)cc1)N1CCN(Cc2ccc3c(c2)OCO3)CC1 was read as Mdm2-MdmX inh 30, T cruzi repl 59*, SKKanGAS inh -6 and aSyn UTR inh 22.
`CC(=S)/C=C1\Sc2ccccc2N1C` gave Mdm2-MdmX inh -5, CSC inhib 2, T cruzi repl 69*, SKKanGAS inh 0 and aSyn UTR inh -8.
Screening COc1cc2c(cc1NC(=O)Nc1ccc(F)cc1)oc1ccccc12 returned Mdm2-MdmX inh 15, CSC inhib -19, T cruzi repl 60*, SKKanGAS inh 6 and aSyn UTR inh -95.
CCCOC(=O)c1ccc(Oc2cn[nH]c2-c2ccc(OCC(=O)NN)cc2O)cc1 was read as Mdm2-MdmX inh -7, CSC inhib 20, T cruzi repl -6, SKKanGAS inh 83* and aSyn UTR inh -9.
`Cc1c(C)c2ccc(OCC(=O)Nc3nccs3)cc2oc1=O` gave Mdm2-MdmX inh -120, CSC inhib 4, T cruzi repl 1, SKKanGAS inh -7 and aSyn UTR inh 66*.
CSc1oc(-c2cccs2)nc1S(=O)(=O)c1ccccc1 was read as Mdm2-MdmX inh 4, CSC inhib -12, T cruzi repl 5, SKKanGAS inh -2 and aSyn UTR inh 3.
Screening O=C1NN(c2ccccc2)C(=O)/C1=C/c1ccc(Sc2cccc3ccccc23)o1 returned Mdm2-MdmX inh 10, CSC inhib 79*, T cruzi repl -24, SKKanGAS inh 50* and aSyn UTR inh -37.
Cc1c(CCC(=O)NCCC(=O)O)c(=O)oc2c(C)c3oc4c(c3cc12)CCCC4 was read as Mdm2-MdmX inh 6, CSC inhib -4, T cruzi repl -4, SKKanGAS inh 12 and aSyn UTR inh 23.
Screening CN1CCC(Oc2ccccc2Sc2ccccc2)CC1 returned Mdm2-MdmX inh 31, CSC inhib 55, T cruzi repl 27, SKKanGAS inh 4 and aSyn UTR inh -5.
For COc1cccc(C2(O)C(=O)Nc3ccccc32)c1 (centres undefined) the results were Mdm2-MdmX inh 3, CSC inhib 13, T cruzi repl -13, SKKanGAS inh 1 and aSyn UTR inh -3.
For S=C(NCC1CCCCC1)Nc1ccc(Oc2ccccc2)cc1 the results were Mdm2-MdmX inh 34, CSC inhib inconclusive, T cruzi repl 55*, SKKanGAS inh 54* and aSyn UTR inh 10.

High-throughput results deposited in PubChem BioAssay by several laboratories.
